Reference: paper PMC10723041 (Science (New York, N.Y.), 2021)
Like-named read-outs stand apart in the source and are kept apart here.

Experiments:
S. aureus CSE (SaCSE) = S. aureus CSE (SaCSE) (Staphylococcus aureus, UniProt X5E0F1); experiment: H2S production enzymatic assay, SaCSE; type: biochemical; settings: for inhibition of bCSEs (SaCSE): at considerably higher concentrations than for hCSE
SaCSE = SaCSE (Staphylococcus aureus, UniProt X5E0F1); experiment: Microscale Thermophoresis; type: binding
SaCSE H339A mutant = molecular target: T1, SaCSE H339A mutant (Staphylococcus aureus, UniProt X5E0F1, H339A); experiment: H2S generating activity of SaCSE H339A mutant; type: biochemical, S. aureus; settings: for IC50: read-out: IC50 for SaCSE H339A mutant, mean ± SE, n=2
T1 sequence (X5E0F1 1-380 H339A): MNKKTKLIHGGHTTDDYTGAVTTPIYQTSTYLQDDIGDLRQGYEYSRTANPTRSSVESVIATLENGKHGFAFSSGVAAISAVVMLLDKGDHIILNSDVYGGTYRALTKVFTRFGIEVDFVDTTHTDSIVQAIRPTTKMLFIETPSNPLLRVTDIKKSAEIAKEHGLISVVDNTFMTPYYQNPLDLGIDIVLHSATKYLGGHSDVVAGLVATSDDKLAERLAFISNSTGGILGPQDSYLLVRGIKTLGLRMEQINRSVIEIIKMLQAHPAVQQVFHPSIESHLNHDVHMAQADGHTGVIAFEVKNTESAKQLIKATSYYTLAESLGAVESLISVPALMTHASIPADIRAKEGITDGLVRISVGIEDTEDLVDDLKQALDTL

[1] = molecular target: P. aeruginosa CSE (PaCSE) (Pseudomonas aeruginosa, UniProt Q9I6A0); experiment: H2S production enzymatic assay, PaCSE; type: biochemical; settings: for inhibition of bCSEs (PaCSE): at considerably higher concentrations than for hCSE
P. aeruginosa PA14 [2] = experiment: Persister viability under antibiotic challenge; type: cell-based; settings: wt cells, ciprofloxacin 10 µg/ml challenge
Method in brief: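 Exponentially growing P. aeruginosa PA14 cultures were challenged with ciprofloxacin at 10 µg/ml. The viable cell fraction was followed over time as a killing curve, and the curve tail was taken as the persister population. Data are mean ± SE, n=3.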

S. aureus USA300 = experiment: Persister viability under antibiotic challenge; type: cell-based; settings: wt cells, ciprofloxacin 10 µg/ml challenge
P. aeruginosa PA14 [3] = experiment: Pyocyanin redox state in stationary phase culture; type: cell-based; settings: well-aerated PA14; NL1 180 µM for 18 h
Method in brief: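 Stationary-phase P. aeruginosa PA14 cultures (OD600 ~1.5) were well aerated and treated with test compound at 180 µM for 18 h. Pyocyanin redox state was judged visually by culture colour: blue/green for oxidized, light yellow for reduced. Comparators were untreated wt and a cbs/cse(−) mutant.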

[4] = Chronic exposure in animal model; type: in vivo; settings: stringent animal model
[5] = test system: different types of human cells; experiment: Toxicity to human cells; type: cell-based; settings: various assays
P. aeruginosa PA14 [6] = experiment: P. aeruginosa intranasal lung infection model; type: in vivo, Swiss Webster mice; settings: for lung bacterial burden, single agent: NL1 or Gm administered separately, lungs collected 5h after infection
[7] = test system: S. aureus RN4220 (MSSA) and USA300 (MRSA); experiment: Antibiotic potentiation; type: cell-based
S. aureus Newman = experiment: S. aureus sepsis; type: in vivo, Swiss Webster mice; settings: NL1 or Gm alone
[8] = test system: P. aeruginosa PA14 and PAO1; experiment: Antibiotic potentiation; type: cell-based
persisters = experiment: Persister assay with H2S donor; type: cell-based
[9] = to approximately the same extent as genetic inactivation of bCSE

O=C(O)CNC(=O)Cn1c(C(F)(F)F)cc2ccc(Br)cc21 [NL1F3]
IC50 (S. aureus CSE (SaCSE)): > 200000 nM | apparent KD for SaCSE (MST) (SaCSE): failed

Cc1oc(Cn2ccc3ccc(Br)cc32)cc1C(=O)O [NL2]
reduction of inhibition in H339A mutant versus wt SaCSE (SaCSE H339A mutant): ~ 70 fold | IC50 (SaCSE H339A mutant): 154000 ± 94800 nM | aqueous solubility relative to NL3 (Aqueous solubility): higher aqueous solubility than NL3

NO [HA, hydroxylamine]
inhibition of bCSEs (PaCSE) [1]: capable of inhibiting bCSEs | inhibition of bCSEs (SaCSE) (S. aureus CSE (SaCSE)): capable of inhibiting bCSEs

O=C(O)CNC(=O)Cn1ccc2ccc(Br)cc21 [NL1]
effect on persisters, P. aeruginosa PA14 (P. aeruginosa PA14 [2]): eliminated approximately the same amount of persisters as did genetic inactivation of cse/cbs | effect on persisters, S. aureus USA300 (S. aureus USA300): eliminated approximately the same amount of persisters as did genetic inactivation of cse/cbs | culture coloration (pyocyanin redox state) (P. aeruginosa PA14 [3]): green-blue coloration characteristic of the oxidized pyocyanin | adverse effects of chronic exposure [4]: No adverse effects | non-toxic concentration in human cells [5]: at least 25 × of its minimal potentiator concentration | lung bacterial burden, combination with Gm (P. aeruginosa PA14 [6]; NL1 60 mg/kg together with Gm 2 mg/kg subcutaneous, 30 min after infection, lungs 5h after infection): markedly decreased | lung bacterial burden, single agent (P. aeruginosa PA14 [6]): did not change significantly | sensitization of bCSE-deficient S. aureus RN4220 to Gm ([7]; cse mutant): failed to sensitize | sensitization of wild type S. aureus RN4220 to Gm [7, 9]: enhanced the killing effect of Gm | survival, single agent (S. aureus Newman): neither NL1 nor Gm alone increased survival | sensitization of bCSE-deficient P. aeruginosa PA14 to Gm ([8]; cse mutant): failed to sensitize | sensitization of wild type P. aeruginosa PA14 to Gm [8, 9]: enhanced the killing effect of Gm | aqueous solubility relative to NL3 (Aqueous solubility): higher aqueous solubility than NL3 | Kd (SaCSE): ~400 nM

[Na+].[SH-] [NaHS, reference compound]
effect of exogenous sulfide on Gm potentiation by NL1, S. aureus RN4220 [7]: largely suppressed Gm potentiation | effect of exogenous sulfide on Gm potentiation by NL1, P. aeruginosa PA14 [8]: largely suppressed Gm potentiation

NCCO/C=C/[C@H](N)C(=O)O [AVG, L-aminoethoxyvinylglycine]
inhibition of bCSEs (PaCSE) [1]: capable of inhibiting bCSEs | inhibition of bCSEs (SaCSE) (S. aureus CSE (SaCSE)): capable of inhibiting bCSEs

C=CCSSSCC=C [DATS, diallyl trisulfide]
effect of H2S donor on anti-persister effect of NL1 (persisters): prevented the anti-persister effect of NL1

NOCC(=O)O [AOAA, aminooxyacetic acid]
inhibition of bCSEs (PaCSE) [1]: capable of inhibiting bCSEs | inhibition of bCSEs (SaCSE) (S. aureus CSE (SaCSE)): capable of inhibiting bCSEs

O=C(O)c1cc(Cn2ccc3ccc(-c4cc5cccc(Cl)c5s4)cc32)[nH]n1 [NL3]
IC50 (SaCSE H339A mutant): 1700 ± 100 nM | IC50 ([1]; read-out: IC50 for PaCSE, L-cysteine at 100 μM): 1200 nM | IC50 (S. aureus CSE (SaCSE); read-out: IC50 for SaCSE, L-cysteine at 100 μM): 700 nM

gentamycin [Gm, reference compound]
lung bacterial burden, single agent (P. aeruginosa PA14 [6]): did not change significantly | survival, single agent (S. aureus Newman): neither NL1 nor Gm alone increased survival
